Results taken from ChEMBL document CHEMBL1152541, “Staurosporine tethered peptide ligands that target cAMP-dependent protein kinase (PKA): optimization and selectivity profiling” (Bioorg Med Chem, 2009).
Each block holds one compound with its values, some of them ahead of it. *1 amine or outer side, *2 acyl side, *3 side chain or, on linkers, in order; H or OH if unused. Where a SMILES comes first, the peptide text is derived from it. Bridges are numbered along the chain shown (N, C = ends). [ ]: non-standard residue; d: D form. The star is where a group is joined. Staurosporine = CO[C@@H]1[C@H](N(C)*)C[C@H]2O[C@]1(C)n1c3ccccc3c3c4c(c5c6ccccc6n2c5c31)C(=O)NC4; Suc = O=C(CCC(=O)[*:2])[*:1]; Dap = NC[C@H](N)C(=O)O; βAla = NCCC(=O)O

How the values were obtained:
[1] = target: Serine/threonine-protein kinase PLK3 (Homo sapiens) (UniProt Q9H4B4); test: Binding affinity to human PLK3 at 500 nM by cell-based competition binding assay relative to control in presence of DTT
Serine/threonine-protein kinase PLK3 (Homo sapiens), sequence (Q9H4B4 whole entry, looked up): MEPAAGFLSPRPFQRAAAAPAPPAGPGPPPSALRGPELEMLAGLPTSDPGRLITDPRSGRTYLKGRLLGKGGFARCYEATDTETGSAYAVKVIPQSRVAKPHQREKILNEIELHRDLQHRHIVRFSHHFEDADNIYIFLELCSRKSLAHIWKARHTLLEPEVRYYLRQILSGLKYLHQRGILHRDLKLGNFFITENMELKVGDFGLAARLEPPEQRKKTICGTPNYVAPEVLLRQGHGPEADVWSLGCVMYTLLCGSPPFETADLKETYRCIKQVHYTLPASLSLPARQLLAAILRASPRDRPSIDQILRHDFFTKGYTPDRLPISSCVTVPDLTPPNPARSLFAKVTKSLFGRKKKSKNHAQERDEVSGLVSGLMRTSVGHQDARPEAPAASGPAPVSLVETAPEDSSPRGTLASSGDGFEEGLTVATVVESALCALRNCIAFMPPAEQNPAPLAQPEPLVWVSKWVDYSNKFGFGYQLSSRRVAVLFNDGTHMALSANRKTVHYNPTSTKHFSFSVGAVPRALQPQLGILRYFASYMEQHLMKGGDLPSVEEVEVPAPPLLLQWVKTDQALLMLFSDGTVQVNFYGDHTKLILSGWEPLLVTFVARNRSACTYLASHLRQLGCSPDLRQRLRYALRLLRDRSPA

[2] = target: T1, Serine/threonine-protein kinase DCLK1 (Homo sapiens) (UniProt O15075); test: Binding affinity to human DCAMKL1 at 500 nM by cell-based competition binding assay relative to control in presence of DTT
T1 sequence (whole entry): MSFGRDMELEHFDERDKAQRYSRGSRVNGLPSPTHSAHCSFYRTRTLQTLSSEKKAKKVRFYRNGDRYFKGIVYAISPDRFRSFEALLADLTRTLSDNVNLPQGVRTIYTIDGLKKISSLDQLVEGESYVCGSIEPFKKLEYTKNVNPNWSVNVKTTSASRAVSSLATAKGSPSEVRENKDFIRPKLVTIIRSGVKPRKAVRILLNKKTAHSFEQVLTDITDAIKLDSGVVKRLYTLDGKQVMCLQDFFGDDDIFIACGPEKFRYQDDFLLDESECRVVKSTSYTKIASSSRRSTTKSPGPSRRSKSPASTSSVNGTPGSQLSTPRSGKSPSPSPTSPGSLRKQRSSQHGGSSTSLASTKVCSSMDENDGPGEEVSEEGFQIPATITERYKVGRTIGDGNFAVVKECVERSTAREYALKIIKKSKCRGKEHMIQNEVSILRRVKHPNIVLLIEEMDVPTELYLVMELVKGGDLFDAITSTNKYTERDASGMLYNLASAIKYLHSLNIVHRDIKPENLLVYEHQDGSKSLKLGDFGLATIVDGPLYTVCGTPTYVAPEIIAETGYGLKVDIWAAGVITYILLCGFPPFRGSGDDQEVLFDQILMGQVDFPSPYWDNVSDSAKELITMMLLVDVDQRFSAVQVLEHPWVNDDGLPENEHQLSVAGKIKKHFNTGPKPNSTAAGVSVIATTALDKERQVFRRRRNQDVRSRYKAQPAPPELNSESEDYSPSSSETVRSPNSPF
In short: (§1)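 Commercial (Ambit) competitive kinase-binding panel of 90 kinases measured the binding profile. Run under reducing conditions of 7.5 mM DTT. Binding is expressed relative to control.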

[3] = target: T2, Serine/threonine-protein kinase STK11 (Homo sapiens) (UniProt Q15831); test: Binding affinity to human LKB1 at 200 nM by cell-based competition binding assay relative to control in presence of DTT
T2 sequence (whole entry): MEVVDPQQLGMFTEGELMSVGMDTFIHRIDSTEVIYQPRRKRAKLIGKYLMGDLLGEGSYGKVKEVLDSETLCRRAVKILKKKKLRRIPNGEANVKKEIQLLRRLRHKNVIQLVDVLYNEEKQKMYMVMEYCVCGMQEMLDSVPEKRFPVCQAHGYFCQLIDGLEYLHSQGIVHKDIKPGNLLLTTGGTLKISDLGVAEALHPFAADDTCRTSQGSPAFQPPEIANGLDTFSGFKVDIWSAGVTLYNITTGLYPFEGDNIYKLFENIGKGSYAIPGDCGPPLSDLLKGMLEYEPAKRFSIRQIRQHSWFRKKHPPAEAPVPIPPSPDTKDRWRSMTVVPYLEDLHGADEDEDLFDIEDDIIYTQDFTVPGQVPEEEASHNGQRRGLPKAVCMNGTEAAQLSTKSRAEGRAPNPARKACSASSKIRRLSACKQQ
In short: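 Competition binding screen (Ambit) across a panel of 90 kinases, scoring test ligand displacement of each kinase's binding relative to control. The screen ran under reducing conditions with 7.5 mM DTT.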

[4] = target: Receptor tyrosine-protein kinase erbB-2 (Homo sapiens) (UniProt P04626); test: Binding affinity to human ERBB2 at 200 nM by cell-based competition binding assay relative to control in presence of DTT; in short: as §1
Receptor tyrosine-protein kinase erbB-2 (Homo sapiens), sequence (P04626 whole entry): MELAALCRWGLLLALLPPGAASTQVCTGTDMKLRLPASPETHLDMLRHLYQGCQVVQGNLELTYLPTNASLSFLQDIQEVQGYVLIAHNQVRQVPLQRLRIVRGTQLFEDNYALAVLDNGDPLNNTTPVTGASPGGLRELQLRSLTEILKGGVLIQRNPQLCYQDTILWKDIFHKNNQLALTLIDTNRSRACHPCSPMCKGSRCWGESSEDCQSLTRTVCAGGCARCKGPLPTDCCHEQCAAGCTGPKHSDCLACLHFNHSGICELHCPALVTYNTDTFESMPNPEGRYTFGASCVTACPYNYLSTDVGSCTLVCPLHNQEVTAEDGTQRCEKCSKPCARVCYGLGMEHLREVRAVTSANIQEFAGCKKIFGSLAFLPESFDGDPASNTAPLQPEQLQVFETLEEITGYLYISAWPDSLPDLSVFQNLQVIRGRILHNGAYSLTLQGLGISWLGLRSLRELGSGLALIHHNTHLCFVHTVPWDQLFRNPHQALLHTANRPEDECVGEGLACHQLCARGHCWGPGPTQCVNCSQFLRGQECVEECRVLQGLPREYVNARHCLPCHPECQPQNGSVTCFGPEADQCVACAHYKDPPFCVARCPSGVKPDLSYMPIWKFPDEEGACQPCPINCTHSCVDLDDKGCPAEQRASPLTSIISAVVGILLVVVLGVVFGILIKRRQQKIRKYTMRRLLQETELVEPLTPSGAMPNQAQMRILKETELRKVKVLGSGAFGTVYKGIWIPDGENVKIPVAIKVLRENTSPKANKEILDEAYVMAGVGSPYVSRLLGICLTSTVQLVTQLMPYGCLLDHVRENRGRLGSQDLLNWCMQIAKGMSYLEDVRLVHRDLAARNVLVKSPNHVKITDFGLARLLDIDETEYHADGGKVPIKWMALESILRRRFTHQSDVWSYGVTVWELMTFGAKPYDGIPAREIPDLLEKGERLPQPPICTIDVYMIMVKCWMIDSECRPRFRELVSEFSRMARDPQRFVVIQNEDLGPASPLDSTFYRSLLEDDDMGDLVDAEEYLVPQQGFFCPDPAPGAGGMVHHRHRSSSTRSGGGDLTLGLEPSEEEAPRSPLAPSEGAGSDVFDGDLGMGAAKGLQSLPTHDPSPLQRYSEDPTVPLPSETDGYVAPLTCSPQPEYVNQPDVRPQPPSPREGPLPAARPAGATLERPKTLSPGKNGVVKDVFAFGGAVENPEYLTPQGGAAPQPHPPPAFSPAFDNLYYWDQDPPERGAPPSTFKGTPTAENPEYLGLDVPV

[5] = target: T3, Serine/threonine-protein kinase PLK4 (Homo sapiens) (UniProt O00444); test: Binding affinity to human PLK4 at 200 nM by cell-based competition binding assay relative to control in presence of DTT
T3 sequence (whole entry): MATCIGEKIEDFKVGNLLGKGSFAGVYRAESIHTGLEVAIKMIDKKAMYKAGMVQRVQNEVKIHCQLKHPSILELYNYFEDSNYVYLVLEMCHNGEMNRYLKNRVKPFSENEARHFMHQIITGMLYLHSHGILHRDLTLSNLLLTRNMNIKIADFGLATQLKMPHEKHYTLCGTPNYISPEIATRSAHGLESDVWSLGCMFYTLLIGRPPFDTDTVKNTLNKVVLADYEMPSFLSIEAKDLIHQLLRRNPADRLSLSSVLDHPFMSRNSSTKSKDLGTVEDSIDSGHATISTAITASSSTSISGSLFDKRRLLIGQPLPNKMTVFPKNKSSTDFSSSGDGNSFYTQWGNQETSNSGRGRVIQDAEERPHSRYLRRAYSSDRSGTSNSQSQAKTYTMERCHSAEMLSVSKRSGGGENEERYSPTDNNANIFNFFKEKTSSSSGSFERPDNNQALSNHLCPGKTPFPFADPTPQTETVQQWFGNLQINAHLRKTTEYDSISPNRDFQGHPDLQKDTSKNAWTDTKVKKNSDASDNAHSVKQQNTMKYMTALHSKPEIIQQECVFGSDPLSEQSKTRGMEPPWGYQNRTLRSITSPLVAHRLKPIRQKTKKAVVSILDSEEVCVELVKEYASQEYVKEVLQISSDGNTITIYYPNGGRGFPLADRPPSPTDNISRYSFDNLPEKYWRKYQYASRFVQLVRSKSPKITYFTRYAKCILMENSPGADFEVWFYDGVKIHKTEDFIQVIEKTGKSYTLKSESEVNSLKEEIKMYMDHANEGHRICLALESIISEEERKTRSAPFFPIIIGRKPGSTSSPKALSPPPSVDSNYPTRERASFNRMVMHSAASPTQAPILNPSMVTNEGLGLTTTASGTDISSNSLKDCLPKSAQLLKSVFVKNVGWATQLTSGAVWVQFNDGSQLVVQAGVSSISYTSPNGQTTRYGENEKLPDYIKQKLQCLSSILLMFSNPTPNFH

[6] = target: T4, Testis-specific serine/threonine-protein kinase 1 (Homo sapiens) (UniProt Q9BXA7); test: Binding affinity to human TSSK1 at 50 nM by cell-based competition binding assay relative to control in presence of DTT
T4 sequence (whole entry): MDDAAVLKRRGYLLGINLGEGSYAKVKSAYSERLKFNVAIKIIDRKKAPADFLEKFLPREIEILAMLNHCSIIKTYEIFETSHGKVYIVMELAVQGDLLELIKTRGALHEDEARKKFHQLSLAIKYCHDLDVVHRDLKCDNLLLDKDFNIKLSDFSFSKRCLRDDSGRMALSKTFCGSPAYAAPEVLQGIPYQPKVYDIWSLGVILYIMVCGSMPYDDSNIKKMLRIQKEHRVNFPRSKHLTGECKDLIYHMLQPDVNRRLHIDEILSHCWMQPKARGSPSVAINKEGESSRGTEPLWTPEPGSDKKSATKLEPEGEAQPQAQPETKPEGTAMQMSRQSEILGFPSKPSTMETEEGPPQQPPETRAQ

Activity [1]: 100% | Activity [2]: 100%
SMILES: CO[C@@H]1[C@H](N(C)C(=O)CCC(=O)NCCC(=O)NCCC(=O)NCCC(N)=O)C[C@H]2O[C@]1(C)n1c3ccccc3c3c4c(c5c6ccccc6n2c5c31)C(=O)NC4

Activity [3]: 81% | Activity [4]: 100% | Activity [5]: 4.9%
SMILES: CO[C@@H]1[C@H](N(C)C(=O)CCC(=O)NCCC(=O)NCCC(=O)NCCC(=O)NCCC(=O)NCCC(=O)NCCC(=O)NCCC(=O)N[C@H]2CSSC[C@@H](C(=O)NCC(N)=O)NC(=O)CNC(=O)[C@H](Cc3ccccc3)NC(=O)[C@H](C(C)C)NC(=O)[C@H](CCCNC(=N)N)NC(=O)[C@H](Cc3ccccc3)NC(=O)[C@H](C(C)C)NC2=O)C[C@H]2O[C@]1(C)n1c3ccccc3c3c4c(c5c6ccccc6n2c5c31)C(=O)NC4 ({Staurosporine-Suc-βAla-βAla-βAla-βAla-βAla-βAla-βAla}-CVFRVFGCG-NH2; disulfide 1-8)

Activity [6]: 100%
SMILES: CO[C@@H]1[C@H](N(C)C(=O)CCC(=O)NCCC(=O)NCCC(=O)NCCC(=O)NCCC(=O)NCCC(=O)NCCC(=O)NCCC(=O)N[C@H]2CNC(=O)C[C@@H](C(N)=O)NC(=O)CNC(=O)[C@H](Cc3ccccc3)NC(=O)[C@H](C(C)C)NC(=O)[C@H](CCCNC(=N)N)NC(=O)[C@H](Cc3ccccc3)NC(=O)[C@H](C(C)C)NC2=O)C[C@H]2O[C@]1(C)n1c3ccccc3c3c4c(c5c6ccccc6n2c5c31)C(=O)NC4 ({Staurosporine-Suc-βAla-βAla-βAla-βAla-βAla-βAla-βAla}-[Dap]VFRVFGD-NH2; lactam 1-8)
